Published values collected from several papers.
Lines come from different studies, so protocols differ. Converted amounts (≈) assume the structure as drawn.
Organism: Enterococcus faecalis

With `CSc1ccc(-c2nc3ccc(C)cc3n2Cc2ccccc2)cc1` the MIC was 128 µg/mL (≈ 372 µM) (microbial growth, broth dilution; ATCC29212).
With `Cc1cc(C)n(C(=O)c2ccc(-n3c(C)ccc3C)cc2)n1` the MIC was 125 µg/mL (≈ 426 µM) (microbial growth, broth dilution; ATCC14506; 18 h).
The MIC of `CC1(C)S[C@@H]2[C@H](NC(=O)[C@H](N)c3ccccc3)C(=O)N2[C@H]1C(=O)O` is reported as 1 µg/mL (≈ 2.86 µM) (microbial growth, broth dilution; ATCC29212).
For `Clc1ccc(-c2nc3ccccc3[nH]2)c(Cl)c1`, the MIC was 64 µg/mL (≈ 243 µM) (microbial growth, broth dilution; ATCC29212).
With `Cc1ccc(C)n1-c1ccc(-c2nnc(-c3c(Cl)cccc3Cl)[nH]2)cc1` the MIC was 8 µg/mL (≈ 20.9 µM) (microbial growth, broth dilution; ATCC14506; 18 h).
`O=C(O)CN(CCN(CC(=O)O)CC(=O)O)CC(=O)O` gave an MBC of 500 µM (≈ 146 µg/mL) (microbial killing; OG1RF).
`COc1cccc(-c2nc3ccc(C)cc3[nH]2)c1` has an MIC of 128 µg/mL (≈ 537 µM) (microbial growth, broth dilution; ATCC29212).
`CCn1cc(C(=O)O)c(=O)c2cc(F)c(N3CCNCC3)cc21` has an MBC of 4 µM (≈ 1.28 µg/mL) (microbial killing, broth dilution; NCTC12697).
For `CC1(C)S[C@@H]2[C@H](NC(=O)[C@H](N)c3ccccc3)C(=O)N2[C@H]1C(=O)O`, the inhibition was 100% (microbial growth, agar dilution; ATCC29212; 26.93 µM).
`c1ccc(CN(CCN(Cc2ccccn2)Cc2ccccn2)Cc2ccccn2)nc1` has an MBC of > 2000 µM (microbial killing; OG1RF).
The MBC of `CN[C@H](CC(C)C)C(=O)N[C@H]1C(=O)N[C@@H](CC(N)=O)C(=O)N[C@H]2C(=O)N[C@H]3C(=O)N[C@H](C(=O)N[C@H](C(=O)O)c4cc(O)cc(O)c4-c4cc3ccc4O)[C@H](O)c3ccc(c(Cl)c3)Oc3cc2cc(c3O[C@@H]2O[C@H](CO)[C@@H](O)[C@H](O)[C@H]2O[C@H]2C[C@](C)(N)[C@H](O)[C@H](C)O2)Oc2ccc(cc2Cl)[C@H]1O` is reported as 16 µM (≈ 23.2 µg/mL) (microbial killing, broth dilution; NCTC12697).
